PGC1a Ac signal: raises PGC1a acetylation signal in U2OS cells. U2OS PGC1a acetylation AlphaScreen, overnight. 350,000 compounds, 0.21% hits. activation, % at 15.6 µM;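 active means every replicate reaching activation of at least 50%, whatever the mean replicate activation; inconclusive means replicates that disagree or another doubt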;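 further: hits raise the AlphaScreen acetylation signal above neutral controls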
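System: Flag-PGC1a/GCN5 U2OS cells | Quantity: 7000 cells/well | Times: Overnight compound treatment, 37 °C | Measured by: AlphaScreen proximity luminescence, anti-acetyl-lysine antibody | Dosing: One concentration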
Hep G6PC suppr: PGC-1a acetylation activators affecting G6PC expression in hepatocytes; 240 tested, under 10 active; G6PC suppression (normalized activity, % of positive control; higher = more suppression), % at 26 µM; shares compounds with PGC1a Ac signal; AID 743463; primary mouse hepatocytes, G6PC mRNA qPCR, forskolin;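 active means dose curves showing G6PC suppression whose half-maximal dose is at most twice the top valid dose; inconclusive means flat curves with moderate negative activity, or unreliable fits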;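 further: G6PC expression relative to GAPDH housekeeping gene as delta delta Ct; 0% = median of neutral control wells and 100% = median of positive control wells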
PCK1 hep suppr: hepatocyte PCK1 expression change via PGC-1a acetylation activation. PCK1 expression decrease, unspecified at 26 µM. shares compounds with PGC1a Ac signal. AID 743465. 230 tested, under 10 active. primary mouse hepatocytes, PCK1 mRNA qPCR, forskolin-stimulated;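 active means compounds lowering PCK1 expression whose fitted half-maximal concentration is at most twice the top tested dose; inconclusive means flat fit with moderate opposite-direction effect, or poor fit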;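 further: values are delta delta Ct of PCK1 relative to GAPDH; higher delta delta Ct means lower PCK1 expression so positive values indicate hits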
PGC1a hep suppr: hepatocyte PGC-1a expression change via PGC-1a acetylation activation; shares compounds with PGC1a Ac signal; primary mouse hepatocytes, PGC-1a mRNA qPCR, forskolin; top dose 26 µM; max activity (PGC-1a expression decrease), %; 240 tested, under 10 active;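 active means compound lowering PGC-1a expression with fitted half-maximal concentration at most twice its top tested dose; inconclusive means flat curve with moderate opposite-direction effect, or poor fit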;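 further: 0% = neutral control wells median and 100% = positive control wells median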
The depositor's hits bear a star; u = inconclusive; x = no result given; [ ] = another dose, or the depositor's remark. The list is a sample of the results.

SMILES | PGC1a Ac signal | Hep G6PC suppr | PCK1 hep suppr | PGC1a hep suppr
O=C(CN1CCC(n2nnc3cc(C(F)(F)F)ccc32)CC1)NCc1cccs1 | x | 14 | 22 | 52
O=C(Cc1ccccc1)Nc1cccc(-c2nc3ncccc3o2)c1 | 122* | 285 | 108 | 53
CN1C[C@H](C(=O)N[C@]2(C)O[C@@]3(O)[C@@H]4CCCN4C(=O)[C@H](Cc4ccccc4)N3C2=O)CC2c3cccc4[nH]cc(c34)C[C@H]21 (some centres undefined) | -43 | x | x | x
CC[C@H](C)[C@@H]1NC(=O)[C@@H](CC(C)C)NC(=O)[C@H](C(C)C)NC(=O)[C@H]2CSSC[C@H](NC1=O)C(=O)N2 | -72 | x | x | x
CCN1C(C#N)=C(C#N)N=C(C)CC1(C)C | -109 | x | x | x
CC1CC(C)(C)CC(=O)C1C(=O)c1ccccc1 (centres undefined) | -49 | x | x | x
COc1cc(CN2CCC(C(=O)NCCC(C)C)CC2)ccc1OCc1ccccc1 | u | 909 | 178 | 56
C[C@@H]1CN([C@H](C)CO)C(=O)c2cc(C#CC(C)(C)O)cnc2O[C@H]1CN(C)C(=O)c1ccccc1F | -50 | x | x | x
COc1ccc(CCN2C(=O)N(c3ccc(OC)cc3)C(=O)C2CC(=O)Nc2ccccc2)cc1 (centres undefined) | -48 | x | x | x
COc1ccc(S(=O)(=O)NNC(=O)c2csc(-n3nc(C)cc3C(F)(F)F)n2)cc1 | -54 | 29 | -10 | 122
COc1ccccc1CN=Cc1[nH]c2ccc(Br)c(Cl)c2c1O | 52* | x | x | x
N#Cc1ccccc1S(=O)(=O)N1CCN(Cc2cc3c(cc2Br)OCCO3)CC1 | 105* | x | x | x
COc1ccccc1-c1ccc(C2[C@@H]3CN(Cc4cccc(F)c4)C[C@H]2N3)cc1 (some centres undefined) | 72* | x | x | x
COC(=O)C12OCC34C(CC5C(C)=C(O)C(=O)CC5(C)C3C(O)C1O)OC(=O)C(OC(=O)C=C(C)C)C24 (centres undefined) | -49 | x | x | x
Cc1cc(=O)[nH]c(NN)n1 | -50 | x | x | x
Cc1ccc(OC[C@H](O)[C@H](C)NC(C)C)c2c1CCC2 | -45 | x | x | x
COc1ccc(C(CNC(=O)c2cccc(N(C)C)c2)N2CCCC2)cc1 (centres undefined) | -47 | 176 | 121 | 28
O=S(=O)(c1cccc(F)c1)N1CCN(Cc2cc3c(cc2Br)OCCO3)CC1 | 108* | 1 | 53 | 112
CC1CCCC=CC2CC(OC(=O)CN(C)C)CC2C(O)C=CC(=O)O1 (centres undefined) | -67 | x | x | x
CN1CCN(C2=C(Cl)C(=O)N(CCc3ccccc3)C2=O)CC1 | -47 | x | x | x
CC1=C(C(=O)OCc2ccc3c(c2)OCO3)C(c2ccccc2)NC(=O)N1 (centres undefined) | -56 | x | x | x
NCC[C@H]1CC[C@@H](NC(=O)C2CCCCC2)[C@@H](CO)O1 | -56 | x | x | x
CC(C)N1CCc2c(sc(NC(=O)C3CCCCC3)c2C(N)=O)C1 | -44 | x | x | x
O=C(NCc1cccs1)c1ccc(Cl)c(S(=O)(=O)N2CCCC2)c1 | u | 129 | x | u
O=C(C[C@H]1CC[C@H](NC(=O)C2CCC2)[C@@H](CO)O1)NCC1CC1 | -57 | x | x | x
SMILES | PGC1a Ac signal | Hep G6PC suppr | PCK1 hep suppr | PGC1a hep suppr
COc1ccc(S(=O)(=O)N2CCCCN3[C@@H](CO)[C@@H](c4ccc(C5=CCCCC5)cc4)[C@@H]3C2)cc1 | 57* | x | x | x
COc1cccc(OC)c1NC(=O)C1CCCN1C(=O)NCc1ccccc1 (centres undefined) | -97 | x | x | x
C(=N\Nc1nc2ccccc2[nH]1)/c1ccc2ncccc2c1 | -49 | x | x | x
O=C(Nc1ccc(F)cc1)c1sc2cc(C(F)(F)F)cnc2c1-c1cccs1 | -114 | x | x | x
CCCc1ccc(C(O)c2ncc(-c3cccc(F)c3)[nH]2)cc1 (centres undefined) | -43 | x | x | x
CSc1nn(-c2ccc(C(=O)OC(C(=O)NC(N)=O)C(C)C)cc2)c(=S)s1 (centres undefined) | -45 | x | x | x
CCOC(=O)c1c(NC(=O)c2ccoc2C)sc2c1CCC2 | -57 | x | x | x
C#CC(CC)(CC)NC(=O)c1ccc(Br)s1 | -46 | x | x | x
O=C(O)Cn1cc(C(=O)C(F)(F)F)c2ccccc21 | -45 | x | x | x
O=c1oc(-c2ccccc2)nc2sc3c(c12)CCC3 | -42 | x | x | x
C[C@@H]1CN([C@@H](C)CO)C(=O)c2cc(NC(=O)Nc3cccc4ccccc34)ccc2O[C@@H](C)CCCCO[C@H]1CN(C)C(=O)NC1CCCCC1 | -42 | x | x | x

From PubChem BioAssay
